The values that follow come from ChEMBL document CHEMBL1152370, “N-(4-Fluorobenzyl)-3-hydroxy-9,9-dimethyl-4-oxo-6,7,8,9-tetrahydro-4H-pyrazino[1,2-a]pyrimidine-2-carboxamides a novel class of potent HIV-1 integrase inhibitors” (Bioorg Med Chem Lett, 2009).

Series [1] has as its target Human immunodeficiency virus type 1 integrase (Human immunodeficiency virus 1, UniProt Q7ZJM1). The series can be described thus: Inhibition of HIV1 recombinant integrase strand transfer activity treated after enzyme assembly and washing.
Series [2] concerns Human immunodeficiency virus 1. The series is described as follows: Antiviral activity against HIV1 3B infected in human MT4 cells assessed as inhibition of viral spread in presence of 10% heat inactivated fetal bovine serum. It counts as functional. The following applies: Human immunodeficiency virus 1, 3B, read-out: CIC95. The method, boiled down:
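Spread assay of HIV-1 IIIB infection in MT-4 human T-lymphoid cell culture with 10% heat-inactivated fetal bovine serum. The value is the 95% inhibitory concentration (CIC95) for blocking the spread of infection. SD was always ±10% of the value.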

Series [3] concerns Human immunodeficiency virus 1. The series can be described thus: Antiviral activity against HIV1 3B infected in human MT4 cells assessed as inhibition of viral spread in presence of 50% normal human serum. It counts as functional. To be noted: Human immunodeficiency virus 1, 3B, read-out: CIC95. The method, boiled down: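 Spread assay of HIV-1 IIIB infection in MT-4 human T-lymphoid cell culture with 50% normal human serum. The value is the CIC95, the 95% inhibitory concentration for blocking the spread of infection. SD was always ±10% of the value.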

Series [4] can be described thus: Plasma clearance in rat. It counts as ADME, organism-based.
Series [5] is described as follows: Bioavailability in rat. It counts as ADME, organism-based. The following applies: in vivo.

Molecules are shown by their SMILES. A value given as a limit tells only on which side of the number the result lay.

Human immunodeficiency virus type 1 integrase, sequence (Q7ZJM1 whole entry): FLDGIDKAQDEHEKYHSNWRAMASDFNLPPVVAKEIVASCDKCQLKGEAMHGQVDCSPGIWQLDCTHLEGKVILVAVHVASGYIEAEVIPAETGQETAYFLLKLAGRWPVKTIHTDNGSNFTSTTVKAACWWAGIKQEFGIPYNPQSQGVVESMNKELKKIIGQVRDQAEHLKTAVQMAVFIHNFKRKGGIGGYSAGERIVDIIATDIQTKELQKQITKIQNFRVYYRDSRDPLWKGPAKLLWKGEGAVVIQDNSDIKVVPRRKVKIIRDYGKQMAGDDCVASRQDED

On to `CC1(C)c2nc(C(=O)NCc3ccc(F)cc3)c(O)c(=O)n2CCN1Cc1nnn[nH]1`, for which the IC50 (usually the point on the concentration scale where inhibition reaches its midpoint) in series [1] amounted to 0.002 µM. For the same compound, the results for the IC95 in series [2] and in series [3] were 0.5 µM and 1 µM, respectively.
On the same counts, the results for `Cn1nnc(CN2CCn3c(nc(C(=O)NCc4ccc(F)cc4)c(O)c3=O)C2(C)C)n1` are 0.006 µM, 0.007 µM and 0.031 µM.
Regarding `CC1(C)c2nc(C(=O)NCc3ccc(F)cc3)c(O)c(=O)n2CCN1CCN1CCOCC1`, the IC50 in series [1] was 0.003 µM. The values for the IC95 in series [2] and in series [3] were 0.5 µM and 1 µM, respectively.
Consider `CCNC(=O)N1CCn2c(nc(C(=O)NCc3ccc(F)cc3)c(O)c2=O)C1(C)C`, for which the IC50 in series [1] amounted to 0.015 µM. For the same compound, the IC95 in series [2] was found to be 0.5 µM.
In the case of `CC1(C)NCCn2c1nc(C(=O)NCc1ccc(F)cc1)c(O)c2=O`, the IC50 in series [1] was determined as 0.016 µM. Further, the IC95 was found to be 0.125 µM in series [2] and 0.166 µM in series [3].
Take `Cn1cnc(CN2CCn3c(nc(C(=O)NCc4ccc(F)cc4)c(O)c3=O)C2(C)C)n1`: the IC50 in series [1] turned out to be 0.025 µM. For the same compound, the IC95 in series [2] stood at 0.031 µM; in series [3], 0.062 µM.
The corresponding values for `Cc1nc(CN2CCn3c(nc(C(=O)NCc4ccc(F)cc4)c(O)c3=O)C2(C)C)no1` are 0.006 µM, 0.015 µM and 0.062 µM.
On the same counts, the results for `Cn1nnnc1CN1CCn2c(nc(C(=O)NCc3ccc(F)cc3)c(O)c2=O)C1(C)C` are 0.005 µM, 0.015 µM and 0.062 µM.
In the case of `CN(C)S(=O)(=O)N1CCn2c(nc(C(=O)NCc3ccc(F)cc3)c(O)c2=O)C1(C)C`, the IC50 in series [1] stood at 0.008 µM. The IC95 in series [2] came out at 1 µM.
As to `CC1(C)c2nc(C(=O)NCc3ccc(F)cc3)c(O)c(=O)n2CCN1CCc1ccccn1`, the IC50 in series [1] was 0.012 µM. Moreover, the figures for the IC95 in series [2] and in series [3] were 0.25 µM and 1 µM, respectively.
The corresponding values for `CCN(CC)CCN1CCn2c(nc(C(=O)NCc3ccc(F)cc3)c(O)c2=O)C1(C)C` are 0.076 µM, 0.625 µM and 0.625 µM.
Consider `CNC(=O)CN1CCn2c(nc(C(=O)NCc3ccc(F)cc3)c(O)c2=O)C1(C)C`, for which the IC50 in series [1] was 0.021 µM. In addition, the IC95 in series [2] came out at 0.062 µM; in series [3], 0.125 µM.
The corresponding values for `CN(C)C(=O)CN1CCn2c(nc(C(=O)NCc3ccc(F)cc3)c(O)c2=O)C1(C)C` are 0.008 µM, 0.062 µM and 0.125 µM.
Regarding `CC1(C)NC(=O)Cn2c1nc(C(=O)NCc1ccc(F)cc1)c(O)c2=O`, the IC50 in series [1] turned out to be 0.005 µM. Further, the IC95 in series [2] and in series [3] was above 1 µM in each case.
Consider `Cc1cc(CN2CCn3c(nc(C(=O)NCc4ccc(F)cc4)c(O)c3=O)C2(C)C)on1`, for which, in series [1], the IC50 was 0.062 µM. Moreover, the IC95 came out at 0.031 µM in series [2] and 0.125 µM in series [3].
For `Cc1noc(CN2CCn3c(nc(C(=O)NCc4ccc(F)cc4)c(O)c3=O)C2(C)C)n1`, the IC50 in series [1] amounted to 0.013 µM. The IC95 in series [2] amounted to 0.015 µM; in series [3] it was 0.062 µM.
On the same counts, the results for `CC1(C)c2nc(C(=O)NCc3ccc(F)cc3)c(O)c(=O)n2CCN1Cc1ccccn1` are 0.009 µM, 0.031 µM and 0.125 µM.
On to `Cn1ccc(CN2CCn3c(nc(C(=O)NCc4ccc(F)cc4)c(O)c3=O)C2(C)C)n1`, for which the IC50 in series [1] was determined as 0.009 µM. The IC95 in series [2] was found to be 0.031 µM; in series [3], 0.125 µM.
The corresponding values for `CC1(C)c2nc(C(=O)NCc3ccc(F)cc3)c(O)c(=O)n2CCN1Cc1nnco1` are 0.021 µM, 0.015 µM and 0.062 µM.
Turning to `Cc1nnc(CN2CCn3c(nc(C(=O)NCc4ccc(F)cc4)c(O)c3=O)C2(C)C)o1`, in series [1], the IC50 worked out at 0.005 µM. Also, the IC95 in series [2] was 0.007 µM; in series [3] it was 0.062 µM.
On to `CC1(C)c2nc(C(=O)NCc3ccc(F)cc3)c(O)c(=O)n2CCN1S(C)(=O)=O`, for which, in series [1], the IC50 came out at 0.01 µM. For the same compound, the IC95 in series [2] worked out at 1 µM.
On to `CN1Cn2c(nc(C(=O)NCc3ccc(F)cc3)c(O)c2=O)C1(C)C`, for which, in series [1], the IC50 is 0.03 µM. The IC95 was found to be 0.5 µM in series [2] and 1 µM in series [3].
As for `Cn1cc(CN2CCn3c(nc(C(=O)NCc4ccc(F)cc4)c(O)c3=O)C2(C)C)nn1`, the IC50 in series [1] came out at 0.002 µM. Also, the IC95 in series [2] turned out to be 0.031 µM; in series [3] it was 0.062 µM.
On the same counts, the results for `CC1(C)c2nc(C(=O)NCc3ccc(F)cc3)c(O)c(=O)n2CCN1CC(=O)N1CCCC1` are 0.007 µM, 0.031 µM and 0.25 µM.
As to `CC1(C)c2nc(C(=O)NCc3ccc(F)cc3)c(O)c(=O)n2CCN1Cc1cn[nH]c1`, the IC50 in series [1] came to 0.007 µM. For the same compound, the values for the IC95 in series [2] and in series [3] were 0.062 µM and 1 µM, respectively.
In the case of `CC(=O)N1CCn2c(nc(C(=O)NCc3ccc(F)cc3)c(O)c2=O)C1(C)C`, in series [1], the IC50 was 0.005 µM. Moreover, the IC95 in series [2] was found to be 1 µM.
Take `CC1(C)c2nc(C(=O)NCc3ccc(F)cc3)c(O)c(=O)n2CCN1Cc1cnco1`: the IC50 in series [1] came to 0.004 µM. The IC95 is 0.031 µM in series [2] and 0.125 µM in series [3].
The corresponding values for `Cn1nccc1CN1CCn2c(nc(C(=O)NCc3ccc(F)cc3)c(O)c2=O)C1(C)C` are 0.007 µM, 0.031 µM and 0.125 µM.
On the same counts, the results for `CC1(C)c2nc(C(=O)NCc3ccc(F)cc3)c(O)c(=O)n2CCN1CC(N)=O` are 0.005 µM, 0.125 µM and 0.25 µM.
On to `CN1CCn2c(nc(C(=O)NCc3ccc(F)cc3)c(O)c2=O)C1(C)C`, for which the IC50 in series [1] came out at 0.006 µM. Moreover, the IC95 in series [2] stood at 0.125 µM; in series [3], 0.25 µM. The clearance – broadly, the rate of elimination divided by the concentration – in series [4] was determined as 0.6 L/h/kg. Besides, in series [5], the bioavailability (as a rule, the share of a dose that reaches the circulation, judged against a reference dose that is usually intravenous) is 57%.
For the compound `CC1(C)c2nc(C(=O)NCc3ccc(F)cc3)c(O)c(=O)n2CCN1Cc1cocn1`, the IC50 in series [1] is 0.003 µM. The IC95 is 0.031 µM in series [2] and 0.093 µM in series [3].
The corresponding values for `CC1(C)c2nc(C(=O)NCc3ccc(F)cc3)c(O)c(=O)n2CCN1Cc1ccn[nH]1` are 0.005 µM, 0.062 µM and 0.25 µM.
As to `CN1CCN(C(=O)CN2CCn3c(nc(C(=O)NCc4ccc(F)cc4)c(O)c3=O)C2(C)C)CC1`, in series [1], the IC50 worked out at 0.021 µM. The IC95 was 0.062 µM in series [2] and 0.125 µM in series [3].
In the case of `Cn1nncc1CN1CCn2c(nc(C(=O)NCc3ccc(F)cc3)c(O)c2=O)C1(C)C`, the IC50 in series [1] is 0.006 µM. The values for the IC95 in series [2] and in series [3] were 0.015 µM and 0.125 µM, respectively.
In the case of `CN(C)CCN1CCn2c(nc(C(=O)NCc3ccc(F)cc3)c(O)c2=O)C1(C)C`, the IC50 in series [1] came out at 0.062 µM. In addition, the IC95 in series [2] and in series [3] was 1.25 µM in each case.
Take `CC1(C)c2nc(C(=O)NCc3ccc(F)cc3)c(O)c(=O)n2CCN1Cc1cnn[nH]1`: in series [1], the IC50 amounted to 0.006 µM. The IC95 was 0.031 µM in series [2] and 0.125 µM in series [3].
On the same counts, the results for `CC1(C)c2nc(C(=O)NCc3ccc(F)cc3)c(O)c(=O)n2CCN1Cc1cnccn1` are 0.006 µM, 0.031 µM and 0.125 µM.
The corresponding values for `CC1(C)c2nc(C(=O)NCc3ccc(F)cc3)c(O)c(=O)n2CCN1CC(=O)N1CCOCC1` are 0.007 µM, 0.062 µM and 0.25 µM.
The corresponding values for `CC1(C)NS(=O)(=O)Cn2c1nc(C(=O)NCc1ccc(F)cc1)c(O)c2=O` are 0.007 µM, 5 µM and above 10 µM.
Take `CC1(C)c2nc(C(=O)NCc3ccc(F)cc3)c(O)c(=O)n2CCN1CC(=O)O`: the 50% inhibitory concentration (IC50) in series [1] stood at 0.008 µM. Further, the values for the IC95 in series [2] and in series [3] were 0.5 µM and 1 µM, respectively.
As for `CN(C)[C@@H]1CCCn2c1nc(C(=O)NCc1ccc(F)cc1)c(O)c2=O`, the IC50 in series [1] stood at 0.069 µM.
As to `CC1(C)NCCCn2c1nc(C(=O)NCc1ccc(F)cc1)c(O)c2=O`, the IC50 in series [1] is 0.02 µM. The IC95 worked out at 0.5 µM in series [2] and 0.25 µM in series [3].
As for `CC1(C)c2nc(C(=O)NCc3ccc(F)cc3)c(O)c(=O)n2CCN1Cc1ccccc1`, the IC50 in series [1] was found to be 0.005 µM. Further, the IC95 in series [2] was 0.125 µM; in series [3] it was 0.25 µM.
On the same counts, the results for `Cc1cnc(CN2CCn3c(nc(C(=O)NCc4ccc(F)cc4)c(O)c3=O)C2(C)C)o1` are 0.008 µM, 0.015 µM and 0.062 µM.
In the case of `CC1(C)NC(=O)n2c1nc(C(=O)NCc1ccc(F)cc1)c(O)c2=O`, in series [1], the IC50 was 0.032 µM. Also, the IC95 in series [2] and in series [3] was above 1 µM each time.
Consider `CN(C)C(=O)C(=O)N1CCn2c(nc(C(=O)NCc3ccc(F)cc3)c(O)c2=O)C1(C)C`, for which, in series [1], the concentration for half-maximal inhibition (IC50) was found to be 0.006 µM. For the same compound, the IC95 in series [2] is 1 µM.
With `CC1(C)c2nc(C(=O)NCc3ccc(F)cc3)c(O)c(=O)n2CCN1Cc1cscn1`, the IC50 in series [1] came to 0.009 µM. Besides, the results for the IC95 in series [2] and in series [3] were 0.015 µM and 0.125 µM, respectively.
As for `Cc1nnc(C(=O)NC(C)(C)c2nc(C(=O)NCc3ccc(F)cc3)c(O)c(=O)n2C)o1` [RALTEGRAVIR POTASSIUM], the IC95 in series [2] stood at 0.019 µM; in series [3], 0.031 µM.
